# Experimental data: ChEMBL document CHEMBL1156051, “Synthesis and evaluation of lysophosphatidylserine analogues as inducers of mast cell degranulation. Potent activities of lysophosphatidylthreonine and its 2-deoxy derivative” (J Med Chem, 2009)
# pEC50: −log10 of the molar value. Activity calls are given as the source filed them. No cut-off for these calls is given here.
# Experiments:
# [1] = test system: Mast cell; assay: Induction of Wistar rat peritoneal mast cell degradation assessed as concanavalin A-induced histamine release at 0.01 to 10 uM after 15 mins fluorometric assay; assay type: functional, cell-based
# Summary of the method: (§1)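 Peritoneal mast cells at 5 × 10^4/mL in HEPES-buffered Tyrode stimulated with analogue plus 100 μg/mL concanavalin A for 15 min at 37 C. Supernatant histamine measured fluorometrically and expressed as percent of total cell histamine. Means ± SE of three independent experiments.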
# [2] = test system: Mast cell; assay: Induction of Wistar rat peritoneal mast cell degradation assessed as concanavalin A-induced histamine release after 15 mins fluorometric assay; assay type: functional, cell-based; conditions: 0.25 h; summary of the method: as §1
# [3] = test system: Mast cell; assay: Induction of C57BL/6 mouse peritoneal mast cell degradation assessed as concanavalin A-induced histamine release at 0.01 to 10 uM after 15 mins fluorometric assay; assay type: functional, cell-based
# Summary of the method: (§2)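 Peritoneal mast cells at 5 × 10^4/mL in HEPES-buffered Tyrode stimulated with analogue plus 10 μg/mL concanavalin A for 15 min at 37 C. Supernatant histamine measured fluorometrically and expressed as percent of total cell histamine. Means ± SE of three independent experiments.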
# [4] = test system: CHO-K1; assay: Increase in intracellular calcium level in CHOK1 cells by spectrofluorimetry; assay type: functional, cell-based; conditions: Cricetulus griseus
# Summary of the method: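 Fura-2-loaded mock-transfected CHO-K1 cells were stimulated at 2 μM; [Ca2+]i read as 500 nm emission ratio at 340/380 nm excitation.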
# [5] = molecular target: Probable G-protein coupled receptor 34 (Mus musculus) (UniProt Q9R1K6); assay: Activation of mouse GPR34 expressed in CHOK1 cells assessed as phosphorylated ERK level at 0.01 to 10 uM by Western blotting; assay type: cell-based; conditions: CHO-K1
# Summary of the method: (§3)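 Serum-starved CHO-K1 cells stably expressing flag-tagged GPR34 were stimulated with analogue for 5 min at 37 C and stopped by rapid cooling on ice. Lysates (6 μg protein) were Western blotted with antibodies to phospho-p42/p44 and total p42/p44 MAP kinase. Mock-transfected cells served as control.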
# [6] = test system: Mast cell; assay: Induction of Wistar rat peritoneal mast cell degradation assessed as anti-DNP IgE-induced histamine release at 0.01 to 10 uM after 15 mins fluorometric assay; assay type: functional, cell-based
# [7] = molecular target: Probable G-protein coupled receptor 34 (Mus musculus) (UniProt Q9R1K6); assay: Activation of mouse GPR34 expressed in CHOK1 cells assessed as increase in intracellular calcium level by spectrofluorimetry; assay type: functional, cell-based; conditions: CHO-K1
# Summary of the method: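 Fura-2-loaded CHO-K1 cells stably expressing flag-tagged GPR34 (G418 selection, then anti-flag immunomagnetic positive selection), stimulated with analogue at 2 μM; [Ca2+]i read fluorometrically as ratio of 500 nm emission at 340/380 nm excitation.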
# [8] = test system: Mast cell; assay: Induction of C57BL/6 mouse peritoneal mast cell degradation assessed as concanavalin A-induced histamine release after 15 mins fluorometric assay; assay type: functional, cell-based; conditions: C57BL/6, Mast cell, 0.25 h; summary of the method: as §2
# [9] = test system: CHO-K1; assay: Inhibition of forskolin-induced cAMP production in CHOK1 cells at 0.01 to 10 uM after 30 mins by EIA; assay type: functional, cell-based; conditions: Cricetulus griseus
# Summary of the method: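 Mock-transfected CHO-K1 cells were cultured overnight and pretreated 20 min with 0.5 mM IBMX, then costimulated with analogue and 25 μM forskolin for 30 min at 37 C; accumulated cAMP was measured by EIA.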
# [10] = test system: CHO-K1; assay: Increase in MAPK level in CHOK1 cells at 0.01 to 10 uM by Western blotting; assay type: functional, cell-based; conditions: Cricetulus griseus
# Summary of the method: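 Serum-starved mock (empty vector) transfected CHO-K1 cells were stimulated for 5 min at 37 C and cooled on ice to stop. Lysates (6 μg protein) were Western blotted for phospho- and total p42/p44 MAP kinase.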
# [11] = test system: Rattus norvegicus; assay: Effect on hypothermic effect in Wistar rat assessed as reduction in rectal temperature at 20 to 100 ug, iv measured every 5 to 10 mins for 60 mins; assay type: functional, organism-based
# Summary of the method: (§4)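 Analogue suspended in PBS with 0.1% BSA and given intravenously; rectal temperature read with a rectal probe every 5 or 10 min for 60 min. Means ± SE of three independent experiments.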
# [12] = Cytotoxicity against concanavalin A-stimulated Wistar rat peritoneal mast cells assessed as LDH release at 50 uM; assay type: cell-based
# [13] = molecular target: Probable G-protein coupled receptor 34 (Mus musculus) (UniProt Q9R1K6); assay: Activation of mouse GPR34 expressed in CHOK1 cells assessed as total ERK level at 0.01 to 10 uM by Western blotting; assay type: cell-based; conditions: CHO-K1; summary of the method: as §3
# [14] = test system: Mast cell; assay: Ratio of lysophosphatidylserine EC50 to compound EC50 for induction of concanavalin A-stimulated C57BL/6 mouse peritoneal mast cell […] associated histamine release; assay type: functional
# [15] = test system: G protein-coupled receptor 34 (Mus musculus); assay: Activation of mouse GPR34 expressed in CHOK1 cells assessed as total ERK level at 0.01 to 10 uM by Western blotting; conditions: CHO-K1
# [16] = species: Rattus norvegicus; assay: Ratio of compound activity over lysophosphatidylserine activity for induction of hypothermic effect in Wistar rat; assay type: functional
# [17] = test system: G protein-coupled receptor 34 (Mus musculus); assay: Activation of mouse GPR34 expressed in CHOK1 cells assessed as phosphorylated ERK level at 0.01 to 10 uM by Western blotting; conditions: CHO-K1
# [18] = molecular target: Probable G-protein coupled receptor 34 (Mus musculus) (UniProt Q9R1K6); assay: Activation of mouse GPR34 expressed in CHOK1 cells assessed as inhibition of forskolin-induced cAMP production at 0.01 to 10 uM after 30 mins by EIA; assay type: functional, cell-based; conditions: CHO-K1
# Summary of the method: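 CHO-K1 stably expressing flag-tagged mouse GPR34, cultured overnight, pretreated 20 min with 0.5 mM IBMX, then costimulated with analogue plus 25 μM forskolin for 30 min at 37 C; cAMP measured by EIA, level without ligand set as 100%.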
# [19] = test system: Mast cell; assay: Ratio of lysophosphatidylserine EC50 to compound EC50 for induction of concanavalin A-stimulated Wistar rat peritoneal mast cell […] associated histamine release; assay type: functional
# [20] = test system: Mast cell; assay: Induction of Wistar rat peritoneal mast cell degranulation assessed as concanavalin A-induced histamine release at 0.03 uM pretreated for 15 mins measured after washout with 0.5% fatty acid-free BSA by fluorometric assay; assay type: functional, cell-based
# Summary of the method: (§5)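 Rat peritoneal mast cells preincubated with analogue, then washed with buffer containing 0.01% or 0.5% fatty-acid-free BSA. Cells then challenged with concanavalin A, and histamine release measured.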
# [21] = test system: Mus musculus; assay: Increase in plasma histamine level in iv dosed C57BL/6 mouse after 2 mins by EIA; assay type: functional, organism-based
# Summary of the method: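 Mice injected i.v. with analogue in PBS with 0.1% BSA; blood taken 2 min after injection and plasma histamine measured by enzyme immunoassay. Means ± SE of three independent experiments.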
# [22] = test system: G protein-coupled receptor 34 (Mus musculus); assay: Activation of mouse GPR34 expressed in CHOK1 cells assessed as increase in intracellular calcium level by spectrofluorimetry; conditions: CHO-K1
# [23] = test system: Mast cell; assay: Ratio of compound activity over lysophosphatidylserine activity for induction of anti-DNP IgE-stimulated Wistar rat peritoneal mast cell […] associated histamine release; assay type: functional
# [24] = test system: Mast cell; assay: Induction of Wistar rat peritoneal mast cell degranulation assessed as concanavalin A-induced histamine release at 0.03 uM pretreated for 15 mins measured after washout with 0.01% fatty acid-free BSA by fluorometric assay; assay type: functional, cell-based; summary of the method: as §5
# [25] = test system: Mus musculus; assay: Effect on hypothermic effect in C57BL/6 mouse assessed as reduction in rectal temperature at 1 to 5 ug, iv measured every 5 to 10 mins for 60 mins; assay type: functional, organism-based; summary of the method: as §4
# [26] = species: Mus musculus; assay: Ratio of compound activity over lysophosphatidylserine activity for induction of hypothermic effect in C57BL/6 mouse; assay type: functional
# [27] = test system: Rattus norvegicus; assay: Effect on hypothermic effect in iv dosed Wistar rat assessed as reduction in rectal temperature measured every 5 to 10 mins for 60 mins; assay type: functional, organism-based; summary of the method: as §4
# [28] = test system: Mus musculus; assay: Effect on hypothermic effect in iv dosed C57BL/6 mouse assessed as reduction in rectal temperature measured every 5 to 10 mins for 60 mins; assay type: functional, organism-based; summary of the method: as §4
# [29] = test system: Mus musculus; assay: Effect on hypothermic effect in mast cell-deficient WBB6F1 mouse assessed as reduction in rectal temperature at 10 ug, iv measured every 5 to 10 mins for 60 mins; assay type: functional, organism-based
# Summary of the method: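 W/Wv mast cell-deficient mice, with C57BL/6 as comparison, were given 10 μg iv in PBS containing 0.1% BSA. Rectal temperature was monitored every 5 or 10 min for 60 min. Three independent experiments.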
# Sequence of Probable G-protein coupled receptor 34 (Mus musculus) (Q9R1K6 whole entry): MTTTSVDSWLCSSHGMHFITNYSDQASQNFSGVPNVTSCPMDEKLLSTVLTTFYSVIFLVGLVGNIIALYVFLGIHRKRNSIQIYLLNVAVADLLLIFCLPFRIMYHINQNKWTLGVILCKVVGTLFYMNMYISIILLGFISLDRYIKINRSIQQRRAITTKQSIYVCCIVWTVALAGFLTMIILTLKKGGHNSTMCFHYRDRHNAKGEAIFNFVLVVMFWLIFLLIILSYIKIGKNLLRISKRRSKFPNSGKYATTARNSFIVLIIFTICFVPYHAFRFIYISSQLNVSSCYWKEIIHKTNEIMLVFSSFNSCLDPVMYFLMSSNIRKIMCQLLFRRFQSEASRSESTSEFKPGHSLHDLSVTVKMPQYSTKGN
smiles,measurement,setting,value
CCCCCCCCCCCCCCCCCC(=O)OC[C@@H](O)COP(=O)(O)O[C@@H]1CCN[C@H]1C(=O)O,Activity,[1],inactive
same,pEC50,[2],< 5.00
same,Activity,[3],inactive
CCCCCCCCCCCCCCCCCC(=O)OC[C@@H](O)COP(=O)(O)O[C@H](C)[C@H](N)C(=O)O,Activity,[4],inactive
same,Activity,[5],inactive
same,Activity,[6],Active
same,Activity,[7],inactive
same,pEC50,[8],8.00
same,Activity,[9],inactive
same,Activity,[10],inactive
same,Activity,[11],Active
same,Activity,[12],Non-toxic
same,Activity,[1],Active
same,Activity,[13],inactive
same,Ratio EC50,[14],10
same,Activity,[15],inactive
same,Ratio,[16],50
same,Activity,[17],inactive
same,pEC50,[2],7.40
same,Activity,[18],inactive
same,Ratio EC50,[19],10
same,Activity,[20],inactive
same,Activity,[21],Active
same,Activity,[22],inactive
same,Ratio,[23],10
same,Activity,[24],Active
same,Activity,[3],Active
same,Activity,[25],Active
same,Ratio,[26],20
CCCCCCCCCCCCCCCC(=O)OCCCOP(=O)(O)O[C@H](C)[C@@H](N)C(=O)O,Activity,[27],inactive
same,pEC50,[2],< 5.00
same,Activity,[28],inactive
CCCCCCCCCCCCCCCCCC(=O)OC[C@@H](O)COP(=O)(O)O[C@@H]1CN[C@@H](C(=O)O)C1,Activity,[1],inactive
same,pEC50,[2],< 5.00
same,Activity,[3],inactive
CCCCCCCCCCCCCCCCCC(=O)OC[C@@H](O)COP(=O)(O)OC[C@H](NC)C(=O)O,Activity,[1],inactive
same,pEC50,[2],< 5.00
same,Activity,[3],inactive
CCCCCCCCCCCCCCCCCC(=O)NC[C@@H](O)COP(=O)(O)OC[C@H](N)C(=O)O,Activity,[1],inactive
same,pEC50,[2],5.30
same,Activity,[3],inactive
CCCCCCCCCCCCCCCCCC(=O)OC[C@@H](O)COP(=O)(O)O[C@H]1CN[C@@H](C(=O)O)C1,Activity,[1],inactive
same,pEC50,[2],< 5.00
same,Activity,[3],inactive
CCCCCCCCCCCCCCCCCC(=O)OCCCOP(=O)(O)O[C@H](C)[C@H](N)C(=O)O,pEC50,[8],8.15
same,Activity,[1],Active
same,pEC50,[2],7.00
same,Activity,[28],Active
same,Activity,[21],Active
same,Activity,[3],Active
same,Activity,[29],inactive
CCCCCCCCCCCC(=O)OC[C@@H](O)COP(=O)([O-])OCC[N+](C)(C)C [LYSOPHOSPHATIDYLCHOLINE],Activity,[12],Toxic
CCCCCCCCCCCCCCCCCC(=O)OC[C@H](O)COP(=O)(O)OC[C@H](N)C(=O)O,pEC50,[8],7.15
same,pEC50,[2],6.00
CCCCCCCCCCCCCCCCCC(=O)N(C)C[C@@H](O)COP(=O)(O)OC[C@H](N)C(=O)O,Activity,[1],inactive
same,pEC50,[2],5.00
same,Activity,[3],inactive
CCCCCCCCCCCCCCCC(=O)OCCCOP(=O)(O)O[C@H](C)[C@H](N)C(=O)O,Activity,[1],Active
same,pEC50,[2],7.22
same,Activity,[3],Active
